ChEMBL document CHEMBL1148222, “Chemical constituents of Glycosmis arborea: three new carbazole alkaloids and their biological activity” (J Nat Prod, 2004)

How the values were obtained:
Format in all cases: cell-based
[1] = tested on: Raji; test: Cytotoxicity against human Raji cells at 0.32 […] after 48 hrs by trypan blue staining method
Procedure, shortened: (§1)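 Raji cells grown to 10^6 cells/mL, then resuspended in RPMI 1640 with 10% FCS. Medium held 4 mM n-butyric acid, 32 pmol TPA (20 ng/mL in DMSO) and test compound in DMSO. Culture ran 48 h at 37 °C. Viable cells were counted by hemocytometer with Trypan Blue exclusion. At least 60% survival is required for a valid EBV-EA reading.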

[2] = tested on: Raji; test: Inhibition of TPA-induced EBV-early antigen activation in human Raji cells at 0.32 […] after 48 hrs relative to control; parameters: scale not given: the % may be the effect or the level left; details: human gammaherpesvirus 4
Procedure, shortened: (§2)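 Raji cells at 10^6 cells/mL were resuspended in RPMI 1640 with 10% FCS. Induction used 4 mM n-butyric acid plus 32 pmol TPA (20 ng/mL), with test compound in DMSO at mol ratios of 10–1000 to TPA. Cells were held 48 h at 37 °C. EA-positive cells were counted blind, at least 500 cells per assay, and expressed as % of the TPA-only control (100%) ± SD.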

[3] = tested on: Raji; test: Cytotoxicity against human Raji cells at 32 […] after 48 hrs by trypan blue staining method; procedure, shortened: as §1
[4] = tested on: Raji; test: Inhibition of TPA-induced EBV-early antigen activation in human Raji cells at 16 […] after 48 hrs relative to control; parameters: scale not given: the % may be the effect or the level left; details: human gammaherpesvirus 4; procedure, shortened: as §2
[5] = tested on: Raji; test: Cytotoxicity against human Raji cells at 16 […] after 48 hrs by trypan blue staining method; procedure, shortened: as §1
[6] = tested on: Raji; test: Inhibition of TPA-induced EBV-early antigen activation in human Raji cells at 32 […] after 48 hrs relative to control; parameters: scale not given: the % may be the effect or the level left; details: human gammaherpesvirus 4; procedure, shortened: as §2
[7] = tested on: Raji; test: Cytotoxicity against human Raji cells at 3.2 […] after 48 hrs by trypan blue staining method; procedure, shortened: as §1
[8] = tested on: Raji; test: Inhibition of TPA-induced EBV-early antigen activation in human Raji cells at 3.2 […] after 48 hrs relative to control; parameters: scale not given: the % may be the effect or the level left; details: human gammaherpesvirus 4; procedure, shortened: as §2

Row | Structure (SMILES) | Activity [1] | Activity [2] | Activity [3] | Activity [4] | Activity [5] | Activity [6] | Activity [7] | Activity [8]
1 | COc1cccc2c(=O)c3ccoc3n(C)c12 | > 80% | 100% | 60% | 40.5% | > 80% | 19.9% | > 80% | 79.5%
2 | CC1=C(/C=C/C(C)=C/C=C/C(C)=C/C=C/C=C(C)/C=C/C=C(C)/C=C/C2=C(C)CCCC2(C)C)C(C)(C)CCC1 [BETA CAROTENE] | > 80% | 100% | 60% |  | > 80% | 9.1% | > 80% | 
3 | Cc1cc2c(cc1O)[nH]c1ccc3c(c12)C=CC(C)(C)O3 [GLYCOBORININE] | > 80% | 100% | 60% | 49.1% | > 80% | 17.4% | > 80% | 73.7%
4 | COc1ccc2[nH]c3cc(O)c(C)cc3c2c1CC=C(C)C [GLYBOMINE B] | > 80% | 96.4% | 60% | 46.7% | > 80% | 15.3% | > 80% | 68.7%
5 | CC(C)=CCc1c(O)ccc2[nH]c3cc(O)c(C)cc3c12 [GLYBOMINE C] | > 80% | 94.6% | 60% | 45.6% | > 80% | 13.4% | > 80% | 68.9%
6 | Cn1c(Cc2ccccc2)nc(=O)c2ccccc21 [ARBORINE] | > 80% | 100% | 60% | 40.4% | > 80% | 12.7% | > 80% | 75.6%
7 | COc1ccc2[nH]c3cc(OC)c(C)cc3c2c1 [GLYCOZOLIDINE] | > 80% | 100% | 60% | 51.3% | > 80% | 24.3% | > 80% | 76%
8 | COc1c2ccoc2nc2c(OC)cccc12 [GAMMA-FAGARINE] | > 80% | 100% | 60% | 38.2% | > 80% | 15.4% | > 80% | 77.7%
9 | COc1cc2c(c(O)c1OC)c(=O)c1ccccc1n2C [ARBORININE] | > 80% | 95.6% | 60% | 39.6% | > 80% | 2.7% | > 80% | 74.3%
10 | Cn1c2ccccc2c(=O)c2ccoc21 [ISODICTAMNINE] | > 80% | 100% | 60% | 40.3% | > 80% | 18.4% | > 80% | 72.2%
